Key:
[1] = molecular target: T1, Neuronal acetylcholine receptor subunit alpha-7 (Rattus norvegicus, UniProt Q05941); assay: Potency was determined by measuring current activation in Xenopus oocytes expressing rat alpha-7 nAChRs; assay type: cell-based, Oocyte
How it was run: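 Xenopus oocytes injected with cRNA for rat α7 nAChR and recorded 3-10 days after injection. Read-out is evoked current activation. Intrinsic activity scaled in each oocyte to the current elicited by 3 mM acetylcholine, set as 100%.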

[2] = molecular target: T1, Neuronal acetylcholine receptor subunit alpha-7; assay: Binding affinity in rat hippocampi against Nicotinic acetylcholine receptor alpha7; assay type: tissue-based, Hippocampus
How it was run: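 Incubated with 5 nM [¹²⁵I]α-bungarotoxin and 1 mg/mL BSA for 2 h at 21 °C. Collected on GF/C filters pretreated with 1% BSA/0.01% PEI. IC50 from six concentrations in triplicate.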

[3] = molecular target: Neuronal acetylcholine receptor; alpha4/beta2 (Rattus norvegicus, UniProt P09483+P12390); assay: Binding affinity in rat forebrain against Nicotinic acetylcholine receptor alpha4-beta2
How it was run: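 Captured on GF/B filters treated with 0.01% PEI and counted by scintillation. Nonspecific binding taken with 100 µM carbachol. IC50 fitted from five concentrations run in triplicate.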

T1 sequence (Q05941 whole entry): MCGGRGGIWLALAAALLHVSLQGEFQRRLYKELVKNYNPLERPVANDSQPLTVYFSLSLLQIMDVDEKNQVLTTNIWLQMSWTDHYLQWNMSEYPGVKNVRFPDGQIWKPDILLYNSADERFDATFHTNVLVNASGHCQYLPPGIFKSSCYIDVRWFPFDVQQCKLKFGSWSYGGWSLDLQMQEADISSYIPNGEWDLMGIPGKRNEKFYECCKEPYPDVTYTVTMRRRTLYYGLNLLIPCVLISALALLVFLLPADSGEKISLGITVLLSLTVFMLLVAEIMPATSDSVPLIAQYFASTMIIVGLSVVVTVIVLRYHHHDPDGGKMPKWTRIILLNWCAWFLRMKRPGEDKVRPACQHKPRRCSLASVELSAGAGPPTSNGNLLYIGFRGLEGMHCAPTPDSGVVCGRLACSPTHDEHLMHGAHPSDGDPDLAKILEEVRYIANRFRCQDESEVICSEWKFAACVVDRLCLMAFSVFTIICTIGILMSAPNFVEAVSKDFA
Chain of Neuronal acetylcholine receptor; alpha4/beta2 (P09483 whole entry): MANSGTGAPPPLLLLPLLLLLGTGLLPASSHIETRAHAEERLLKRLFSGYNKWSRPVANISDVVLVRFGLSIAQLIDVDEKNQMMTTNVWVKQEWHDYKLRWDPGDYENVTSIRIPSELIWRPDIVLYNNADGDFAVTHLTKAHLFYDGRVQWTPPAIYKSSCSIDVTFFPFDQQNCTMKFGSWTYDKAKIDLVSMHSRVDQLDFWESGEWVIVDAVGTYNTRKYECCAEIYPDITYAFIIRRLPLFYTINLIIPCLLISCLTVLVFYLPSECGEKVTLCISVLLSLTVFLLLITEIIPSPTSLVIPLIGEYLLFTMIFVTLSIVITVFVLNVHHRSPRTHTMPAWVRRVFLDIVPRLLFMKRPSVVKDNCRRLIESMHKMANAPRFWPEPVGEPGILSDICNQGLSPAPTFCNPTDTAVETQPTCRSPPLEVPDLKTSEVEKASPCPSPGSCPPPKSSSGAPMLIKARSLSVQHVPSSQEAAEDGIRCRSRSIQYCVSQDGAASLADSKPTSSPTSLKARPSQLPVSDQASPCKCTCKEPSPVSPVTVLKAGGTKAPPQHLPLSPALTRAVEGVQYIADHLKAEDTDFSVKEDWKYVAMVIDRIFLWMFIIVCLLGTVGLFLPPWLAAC
Chain of Neuronal acetylcholine receptor; alpha4/beta2 (P12390 whole entry): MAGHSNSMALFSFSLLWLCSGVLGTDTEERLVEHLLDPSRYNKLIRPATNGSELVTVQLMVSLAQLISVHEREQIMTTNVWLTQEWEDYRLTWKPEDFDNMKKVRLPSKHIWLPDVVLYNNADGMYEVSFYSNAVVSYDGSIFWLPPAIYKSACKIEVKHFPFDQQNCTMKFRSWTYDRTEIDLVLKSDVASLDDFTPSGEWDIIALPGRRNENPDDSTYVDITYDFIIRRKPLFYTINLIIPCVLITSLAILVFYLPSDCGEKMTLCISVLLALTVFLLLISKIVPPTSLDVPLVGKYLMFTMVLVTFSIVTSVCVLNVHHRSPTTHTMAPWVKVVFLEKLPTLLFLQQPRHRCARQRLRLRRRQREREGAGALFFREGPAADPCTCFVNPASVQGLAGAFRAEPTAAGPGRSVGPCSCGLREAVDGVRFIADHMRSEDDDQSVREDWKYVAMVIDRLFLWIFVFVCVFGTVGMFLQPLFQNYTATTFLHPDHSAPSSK

Row | SMILES | EC50 [1] | Ki [2] | Ki [3]
1 | O=C1NCC2(CN3CCC2CC3)O1 (single isomer, unassigned; (-)) | 21000 µM | – | –
2 | O=C1CC2(CN1)CN1CCC2CC1 (configuration not stated) | – | 4 µM | –
3 | CCN1CC2(CN3CCC2CC3)OC1=O (configuration not stated) | – | 0.69 µM | 0.17 µM
4 | O=C1NC2(CO1)CN1CCC2CC1 (configuration not stated) | – | > 4.3 µM | –
5 | CN1C(=O)NCC12CN1CCC2CC1 (configuration not stated) | – | > 13 µM | –
6 | O=C1NCC2(CN3CCC2CC3)N1 (configuration not stated) | – | > 13 µM | –
